Only some compounds are listed: those with a hit (about 2.2% of all), similar ones and a draw of the others.
PAD4 FP inh: blocks human protein arginine deiminase 4 | Q9UM07 | recombinant PAD4, RCA probe fluorescence polarization | inhibition, % at 6.36 µM | 0.41% of 330,000 active;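 active = percent inhibition above a cutoff equal to the mean of all tested compounds plus 3 SD, cut at about 15% in these data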;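 note: 0% = PAD4 with RCA probe and DMSO and 100% = probe without PAD4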
UBC13 inh: blocks human UBC13 polyubiquitin chain formation; AID 485273; 0.47% of 330,000 active; TR-FRET; inhibition, % at 20 µM; P61088; in the data active = inhibition above about 45%, passing the limit was not always enough
GSTO1 inh: blocks human GSTO1 in RBBP9 counter-screen; inhibition, % at 5.96 µM; 1.1% of 300,000 active; recombinant GSTO1, activity-based probe fluorescence polarization;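 active = inhibition above the campaign mean inhibition plus 3 SD, cut at about 35% in these data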;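 note: 0% = GSTO1-1 with DMSO and 100% = wells lacking GSTO1-1 enzyme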
Apaf1 inhib: inhibitors of human Apaf-1 apoptosome; reconstituted apoptosome caspase-3 activity, DEVD-Rh110 fluorescence; inhibition, % at 20 µM; 0.71% of 330,000 active; AID 489030; active = inhibition of at least 40% at 20 µM;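 note: plate controls were DMSO wells for no effect and DEVD-CHO caspase inhibitor wells for full effect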
Target sequence (O14727 whole entry, looked up): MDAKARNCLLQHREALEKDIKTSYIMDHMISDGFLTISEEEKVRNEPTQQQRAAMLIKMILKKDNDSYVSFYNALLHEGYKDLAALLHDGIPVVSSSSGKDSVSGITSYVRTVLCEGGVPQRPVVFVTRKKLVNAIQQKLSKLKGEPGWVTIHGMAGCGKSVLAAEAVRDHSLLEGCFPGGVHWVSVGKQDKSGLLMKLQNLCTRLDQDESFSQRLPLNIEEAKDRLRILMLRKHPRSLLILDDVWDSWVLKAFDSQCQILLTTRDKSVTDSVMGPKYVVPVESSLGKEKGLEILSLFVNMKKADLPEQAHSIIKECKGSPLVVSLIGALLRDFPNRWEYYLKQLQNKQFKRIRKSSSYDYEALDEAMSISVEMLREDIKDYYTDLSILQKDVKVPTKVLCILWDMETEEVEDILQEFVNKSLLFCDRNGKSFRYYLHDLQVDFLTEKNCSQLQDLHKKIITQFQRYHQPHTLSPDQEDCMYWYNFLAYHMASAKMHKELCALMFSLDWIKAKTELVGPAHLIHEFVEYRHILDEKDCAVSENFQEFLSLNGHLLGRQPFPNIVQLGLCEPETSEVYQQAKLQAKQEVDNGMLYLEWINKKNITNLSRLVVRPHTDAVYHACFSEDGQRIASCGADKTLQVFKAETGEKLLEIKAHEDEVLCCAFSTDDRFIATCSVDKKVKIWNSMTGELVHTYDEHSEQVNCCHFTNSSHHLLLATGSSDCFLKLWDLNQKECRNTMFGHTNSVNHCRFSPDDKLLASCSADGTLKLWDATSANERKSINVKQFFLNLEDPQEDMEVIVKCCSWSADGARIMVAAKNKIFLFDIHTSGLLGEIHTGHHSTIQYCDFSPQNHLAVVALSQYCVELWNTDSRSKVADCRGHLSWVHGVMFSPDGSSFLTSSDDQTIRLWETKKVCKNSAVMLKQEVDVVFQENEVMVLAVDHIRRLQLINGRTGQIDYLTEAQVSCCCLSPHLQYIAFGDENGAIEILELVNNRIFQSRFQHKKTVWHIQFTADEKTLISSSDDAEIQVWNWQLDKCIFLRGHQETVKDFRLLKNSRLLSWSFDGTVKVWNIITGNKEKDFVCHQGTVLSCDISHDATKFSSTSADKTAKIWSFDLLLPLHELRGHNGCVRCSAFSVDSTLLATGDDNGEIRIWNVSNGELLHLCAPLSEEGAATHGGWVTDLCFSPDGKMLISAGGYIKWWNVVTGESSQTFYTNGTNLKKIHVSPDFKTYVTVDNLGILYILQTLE
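System – cell-free apoptosome with Apaf-1, procaspase-3 and caspase-9 · Buffer or medium – pH 7.5 Hepes buffer with CHAPS, BSA, DTT · Also added – cytochrome c with DEVD-Rh110 · Times – 30 min compound preincubation, 50 min activation, room temperature · Technique – Rh110 fluorescence intensity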
Rin1-Abl PPI inh: human Rin1-Abl interaction inhibition; TR-FRET Rin1/Abl binding, biochemical; P00519+Q13671; AID 588664; inhibition, % at 7.35 µM; 0.4% of 360,000 active; in the data active = inhibition above about 5%, passing the limit was not always enough
UBC9 SUMO inh: SUMOylation inhibition; HTRF SUMOylation assay, SAE1/SAE2 + UBC9, in vitro; inhibition, % at 35 µM; 0.36% of 290,000 active; in the data active = inhibition above about 50%, passing the limit was not always enough
Rin1 Abl conf: confirmation of inhibitors of human Rin1-Abl interaction. shares compounds with Rin1-Abl PPI inh. TR-FRET Rin1-Abl binding, purified proteins. inhibition, % at 7.35 µM. 49% of 1,300 active. AID 602124
GFP quench: GFP fluorescence interference artifact; shares compounds with Rin1-Abl PPI inh; inhibitors/quenchers counterscreen; inhibition, % at 6.75 µM; 8.5% of 1,300 active; AID 602125;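 note: ABL1-eGFP fusion protein alone without its partner RIN1-SBP; 0% = protein with vehicle and 100% = wells lacking protein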
GFP quench DR: GFP fluorescence interference dose response. GFP fluorescence interference/quenching counterscreen. shares compounds with Rin1-Abl PPI inh. 230 tested, under 10 active. IC50, µM; call rule not given here;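 note: ABL1-eGFP fusion protein alone without its RIN1 binding partner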
* marks the source's active call; other numbers are inactive results; nt = no result given. Cut-off read from the data, not from the text of the source, unless noted: active = inhibition above about 6.5%; inactive = the rest.

SMILES	PAD4 FP inh	UBC13 inh	GSTO1 inh	Apaf1 inhib	Rin1-Abl PPI inh	UBC9 SUMO inh	Rin1 Abl conf	GFP quench	others
CCCCN1CCCCC1(C)C(=O)NCc1cccc(OC)c1 (configuration not stated)	nt	nt	nt	nt	-1	nt	nt	nt
NCCNC(=O)Cc1ccc(NC(=O)Cc2ccc(Nc3ncnc4c3ncn4[C@@H]3O[C@H](CO)[C@@H](O)[C@H]3O)cc2)cc1	-2	0	0	-10	16*	nt	28*	-2
O=C(c1ccccc1)N(c1ccccc1)c1ccccc1O	nt	nt	nt	nt	2	nt	nt	nt
Cc1onc(-c2c(F)cccc2Cl)c1C(=O)N(Cc1ccccc1)C(C)C	-4	3	-7	7	0	6	nt	nt
C=CCn1c(N)c(C(=O)Nc2ccc(C)c(C)c2)c2nc3ccccc3nc21	-6	13	8	23	3	7	nt	nt
CCOC(=O)CCCCC(=O)c1[nH]c(=O)[nH]c1CSc1nc(C)cc(=O)[nH]1	-1	-4	9	-14	82*	16	86*	0	GFP quench DR=>68
Brc1ccc(N=NNc2ccccc2)cc1	0	-13	0	14	5.8*	-3	-2	-1
COc1ccc(-c2sc3ccccc3c2C#CCO)cc1	-4	17	-1	25	3	1	nt	nt
CCOC1=C(C#N)CC2(CC1)c1ccccc1-c1ccccc12	nt	nt	nt	nt	1	nt	nt	nt
O=C(CC1SCCNC1=O)Nc1cccc(Cl)c1 (configuration not stated)	1	8	-3	-1	9.6*	7	19*	0	GFP quench DR=>68
COC(=O)c1ccc(CSc2nnc(-c3c[nH]c4ccccc34)n2C)o1	1	2	15	-4	26*	9	32*	0	GFP quench DR=>68
C[C@@H]1CCCCO[C@@H](CN(C)S(=O)(=O)c2cccs2)[C@@H](C)CN([C@H](C)CO)C(=O)c2cc(NS(=O)(=O)c3ccccc3)ccc2O1	nt	nt	nt	nt	69*	nt	67*	-1	GFP quench DR=>68
O=C(NCC1CCCO1)c1ccccc1 (configuration not stated)	-2	4	-4	-6	0	0	nt	nt
COc1ccc(Br)cc1CN(C)C(=O)Cc1ccc(OC)c(S(=O)(=O)N2CCOCC2)c1	-1	4	nt	-3	3	nt	nt	nt
Oc1ccc(C[C@@H](CN2CCC[C@@H]2CN2C(=S)NC[C@@H]2Cc2ccccc2)N2C[C@H](Cc3ccccc3)N(CCc3ccccc3)C2=S)cc1	nt	nt	nt	nt	5	nt	nt	nt
CNC(=O)c1cc(S(=O)(=O)N2CC(C)OC(C)C2)ccc1N1CCCCC1 (configuration not stated)	nt	-6	nt	2	3	13	nt	nt
O=c1cc(-c2ccccc2)oc2cc(O)ccc12	nt	nt	nt	nt	64*	nt	0	0
Cc1ccc(SCC(=O)Nc2ccc(N3CCOCC3)cc2)cc1C	-3	-7	nt	1	1	nt	nt	nt
O=C(Oc1cccc2c(O)cccc12)c1ccccc1Cl	nt	nt	nt	nt	2	nt	nt	nt
COc1ccc(C(=O)N/N=C(\C)c2ccc3c(c2)C2C=CCC2C(c2ccccc2)N3)cc1 (configuration not stated)	-8	nt	34	nt	-2	16	nt	nt
O=C1Nc2ccccc2N=C(c2ccccc2)c2ccccc21	-6	-3	-3	-9	5.9*	3	2	-3
Cc1ccc(C2N(c3ccc(Cl)cc3)C(=O)N3CCCN23)cc1 (configuration not stated)	-2	3	-3	-4	12*	3	13*	-1
Cc1cc(C)c2c(c1)SC1=NC(c3ccccc3)(C(F)(F)F)NC(=O)N12 (configuration not stated)	3	-7	6	10	7.0*	24	2	-1
CCOC(=O)CCCCC(=O)c1[nH]c(=O)[nH]c1C[n+]1ccc(C)cc1	2	-12	14	6	23*	1	30*	2	GFP quench DR=>68
COc1ccc(OC)c(NC(=O)COc2ccc(S(=O)(=O)NC(C)C)cc2)c1	-1	9	-10	-7	7.4*	-4	-1	0
SMILES	PAD4 FP inh	UBC13 inh	GSTO1 inh	Apaf1 inhib	Rin1-Abl PPI inh	UBC9 SUMO inh	Rin1 Abl conf	GFP quench	others
CCc1nc2ccc(C(=O)Nc3ccc(OC)c(OC)c3)cn2c1N(C)Cc1cccs1	nt	nt	nt	nt	0	nt	nt	nt
CCOC(=O)CCCCCC(=O)Nc1ccc2c(c1)CC(=O)N([C@H](C)CO)C[C@@H](C)[C@H](CN(C)Cc1ccc3c(c1)OCO3)O2	0	16	nt	10	16*	nt	18*	-1	GFP quench DR=>68
S=C(NCCN1CCCCC1)Nc1ccccc1	-2	3	1	-14	9.0*	14	0	-2
COc1ccc2cc(C(=O)N3CCN(c4ccccc4OC)CC3)[nH]c2c1	1	2	-4	16	1	4	nt	nt
CCOC(=O)N1CCN(C(=O)c2ccccc2N(Cc2ccccc2)S(=O)(=O)c2ccccc2)CC1	-4	8	7	9	0	-4	nt	nt
CN(Cc1ccccc1)S(=O)(=O)c1ccc(Cl)c(C(=O)N2CCC2)c1	-17	0	nt	0	22*	nt	17*	0	GFP quench DR=>67
O=C1OC(NCc2cccnc2)(c2ccc(Cl)cc2)c2ccccc21 (configuration not stated)	3	-7	4	-13	12*	3	7.4*	-2
Nc1ccc(S(=O)(=O)c2cccc(N)c2)cc1	0	2	7	-24	-3	-12	nt	nt
CC1CC(C)CN(CC(=O)Nc2ccc3c(c2)OCCO3)C1 (configuration not stated)	2	7	8	4	6.3*	3	2	3
COc1cccc(NS(=O)(=O)c2ccc3c(c2)C2C=CCC2C(c2ccc(C(=O)O)cc2)N3)c1 (configuration not stated)	-9	nt	2	nt	12*	nt	3	7.1*
COC(=O)C=CC(=NNc1ccccc1)c1ccccc1	nt	nt	nt	nt	9.1*	nt	-2	-1
O=C(CN1CCN(Cc2ccccc2)CC1)Nc1nnc(C(F)(F)F)s1	-4	-17	7	11	-1	-8	nt	nt
COC(=O)COc1ccc(C(c2c(C)[nH][nH]c2=O)c2c(C)[nH][nH]c2=O)cc1	nt	-11	nt	2	-3	10	nt	nt
C[C@@H]1CN([C@@H](C)CO)C(=O)CCCn2nncc2CO[C@@H]1CN(C)S(=O)(=O)c1cccc(F)c1	nt	nt	nt	nt	14*	nt	-1	0
C[C@H](CO)N1C[C@H](C)[C@H](CN(C)C(=O)Nc2ccccc2)OCc2cnnn2CCCC1=O	nt	nt	nt	nt	-3	nt	nt	nt

Source: PubChem BioAssay (several laboratories)
